What all share (assay type): functional
One assay relates to Cryptococcus neoformans. The assay is described as follows: Antimicrobial activity against Cryptococcus neoformans by broth microdilution method. The method in brief: (§1)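 Fungal panel of Candida albicans, Candida parapsilosis, Aspergillus niger and Cryptococcus neoformans, tested in vitro by standard NCCLS broth microdilution. The yeast susceptibility reference cited is M27-A.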

A further assay relates to Bacillus subtilis. The assay is described as follows: Antibacterial activity against Bacillus subtilis by broth microdilution method. The method in brief:
(§2)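 In vitro broth microdilution following the NCCLS standard for bacteria (M7-A5). The test panel was Bacillus subtilis, Staphylococcus aureus, Klebsiella pneumoniae and Pseudomonas aeruginosa.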

Another assay relates to Aspergillus niger. The assay is described as follows: Antifungal activity against Aspergillus niger by broth microdilution method. Summed up: as §1
Assay [1] deals with Klebsiella pneumoniae. The assay is described as follows: Antibacterial activity against Klebsiella pneumoniae by broth microdilution method. Summed up: as §2
Another assay has as its system Candida albicans. The assay is described as follows: Antifungal activity against Candida albicans by broth microdilution method. Summed up: as §1
A further assay concerns Staphylococcus aureus. The assay is described as follows: Antibacterial activity against Staphylococcus aureus by broth microdilution method. Summed up:
as §2

The subject of a further assay is Candida parapsilosis. The assay is described as follows: Antifungal activity against Candida parapsilosis by broth microdilution method. To be noted: Lodderomyces parapsilosis. The method in brief: as §1
For assay [2], the system named is Klebsiella pneumoniae. The assay is described as follows: Ratio of compound MIC90 to gentamicin MIC90 for Klebsiella pneumoniae.
For assay [3], the system named is Pseudomonas aeruginosa. The assay is described as follows: Antibacterial activity against Pseudomonas aeruginosa by broth microdilution method. The method in brief: as §2
In assay [4] the test system is Pseudomonas aeruginosa. The assay is described as follows: Ratio of gentamicin MIC90 to compound MIC90 for Pseudomonas aeruginosa.

SMILES strings stand for the structures. ≈ marks a conversion by molar mass, not a printed value.

Consider `CON=C1C2C(c3ccccc3C)NC(c3ccccc3C)C1C(c1ccccc1C)NC2c1ccccc1C` (configuration not stated), for which the MIC90 in the assay with Cryptococcus neoformans is above 128 mg/L; in the assay on Bacillus subtilis, above 128 mg/L; in the assay with Aspergillus niger, 64 mg/L (≈ 121 µM); in the assay with Klebsiella pneumoniae [1] it was 16 mg/L (≈ 30.2 µM); with Candida albicans, 64 mg/L (≈ 121 µM); against Staphylococcus aureus, above 128 mg/L. For the same compound, the MIC90 against Candida parapsilosis turned out to be 8 mg/L (≈ 15.1 µM); against Pseudomonas aeruginosa [3], 16 mg/L (≈ 30.2 µM). In addition, in the assay with Klebsiella pneumoniae [2], the Ratio turned out to be 8.
Take `CON=C1C2C(c3ccccc3OC)NC(c3ccccc3OC)C1C(c1ccccc1OC)NC2c1ccccc1OC` (configuration not stated): the MIC90 is 8 mg/L (≈ 13.5 µM) in the assay with Cryptococcus neoformans; 64 mg/L (≈ 108 µM) with Bacillus subtilis; 4 mg/L (≈ 6.74 µM) against Aspergillus niger; 8 mg/L (≈ 13.5 µM) against Klebsiella pneumoniae [1]; 64 mg/L (≈ 108 µM) against Candida albicans; above 128 mg/L against Staphylococcus aureus. The values for the MIC90 against Candida parapsilosis and against Pseudomonas aeruginosa [3] were 32 mg/L (≈ 53.9 µM) and 16 mg/L (≈ 26.9 µM), respectively. The Ratio in the assay on Klebsiella pneumoniae [2] came out at 4.
For `CON=C1C2C(c3ccc(SC)cc3)NC(c3ccc(SC)cc3)C1C(c1ccc(SC)cc1)NC2c1ccc(SC)cc1` (configuration not stated), the MIC90 against Cryptococcus neoformans is 8 mg/L (≈ 12.2 µM); in the assay with Bacillus subtilis, 64 mg/L (≈ 97.3 µM); with Aspergillus niger, 4 mg/L (≈ 6.08 µM); in the assay on Klebsiella pneumoniae [1] it was 8 mg/L (≈ 12.2 µM); with Candida albicans it was 32 mg/L (≈ 48.6 µM); in the assay with Staphylococcus aureus it was above 128 mg/L. For the same compound, the MIC90 against Candida parapsilosis was 16 mg/L (≈ 24.3 µM); in the assay on Pseudomonas aeruginosa [3], 4 mg/L (≈ 6.08 µM). Moreover, the Ratio with Klebsiella pneumoniae [2] and with Pseudomonas aeruginosa [4] was 4 in each case.
`CON=C1C2C(c3ccc(C)cc3)NC(c3ccc(C)cc3)C1C(c1ccc(C)cc1)NC2c1ccc(C)cc1` (configuration not stated): the MIC90 in the assay on Cryptococcus neoformans is above 128 mg/L; with Bacillus subtilis, 64 mg/L (≈ 121 µM); against Aspergillus niger it was 64 mg/L (≈ 121 µM); in the assay on Klebsiella pneumoniae [1], 8 mg/L (≈ 15.1 µM); against Candida albicans it was 64 mg/L (≈ 121 µM); with Staphylococcus aureus, above 128 mg/L. Besides, the MIC90 is 2 mg/L (≈ 3.78 µM) with Candida parapsilosis and 4 mg/L (≈ 7.55 µM) against Pseudomonas aeruginosa [3]. In addition, the Ratio with Klebsiella pneumoniae [2] and in the assay on Pseudomonas aeruginosa [4] was 4 each time.
As to `CCCOc1ccc(C2NC(c3ccc(OCCC)cc3)C3C(=NOC)C2C(c2ccc(OCCC)cc2)NC3c2ccc(OCCC)cc2)cc1` (configuration not stated), the MIC90 in the assay with Cryptococcus neoformans is 32 mg/L (≈ 45.3 µM); with Bacillus subtilis it was above 128 mg/L; against Aspergillus niger, 16 mg/L (≈ 22.7 µM); with Klebsiella pneumoniae [1], 16 mg/L (≈ 22.7 µM); against Candida albicans, above 128 mg/L; with Staphylococcus aureus, above 128 mg/L. Also, the MIC90 in the assay with Candida parapsilosis is above 128 mg/L; with Pseudomonas aeruginosa [3], 64 mg/L (≈ 90.7 µM). Further, the Ratio with Klebsiella pneumoniae [2] is on record as 8.
Take `COc1ccc(C2NC(c3ccc(OC)cc3)C3C(=NO)C2C(c2ccc(OC)cc2)NC3c2ccc(OC)cc2)cc1` (configuration not stated): the MIC90 against Cryptococcus neoformans is 64 mg/L (≈ 110 µM); in the assay with Bacillus subtilis, above 128 mg/L; against Aspergillus niger it was 16 mg/L (≈ 27.6 µM); with Klebsiella pneumoniae [1] it was 64 mg/L (≈ 110 µM); with Candida albicans, above 128 mg/L; against Staphylococcus aureus, 64 mg/L (≈ 110 µM). The MIC90 in the assay on Candida parapsilosis turned out to be 64 mg/L (≈ 110 µM); in the assay on Pseudomonas aeruginosa [3] it was 16 mg/L (≈ 27.6 µM).
`CC(C)c1ccc(C2NC(c3ccc(C(C)C)cc3)C3C(=NO)C2C(c2ccc(C(C)C)cc2)NC3c2ccc(C(C)C)cc2)cc1` (configuration not stated): the MIC90 against Cryptococcus neoformans is above 128 mg/L; in the assay on Bacillus subtilis, above 128 mg/L; in the assay on Aspergillus niger it was above 128 mg/L; in the assay on Klebsiella pneumoniae [1], 128 mg/L (≈ 204 µM); with Candida albicans, above 128 mg/L; with Staphylococcus aureus, 128 mg/L (≈ 204 µM). Further, the MIC90 in the assay with Candida parapsilosis is 32 mg/L (≈ 51 µM); against Pseudomonas aeruginosa [3], 16 mg/L (≈ 25.5 µM).
As to `Cc1ccccc1C1NC(c2ccccc2C)C2C(=NO)C1C(c1ccccc1C)NC2c1ccccc1C` (configuration not stated), the MIC90 in the assay on Cryptococcus neoformans is above 128 mg/L; against Bacillus subtilis, above 128 mg/L; in the assay with Aspergillus niger it was 64 mg/L (≈ 124 µM); against Klebsiella pneumoniae [1], above 128 mg/L; in the assay with Candida albicans it was 64 mg/L (≈ 124 µM); with Staphylococcus aureus, 128 mg/L (≈ 248 µM). Besides, the MIC90 against Candida parapsilosis was 8 mg/L (≈ 15.5 µM); in the assay with Pseudomonas aeruginosa [3] it was 32 mg/L (≈ 62.1 µM).
On to `CON=C1C2C(c3cccc(Br)c3)NC(c3cccc(Br)c3)C1C(c1cccc(Br)c1)NC2c1cccc(Br)c1` (configuration not stated), for which the MIC90 with Cryptococcus neoformans, against Bacillus subtilis, with Aspergillus niger, against Klebsiella pneumoniae [1], with Candida albicans and against Staphylococcus aureus was above 128 mg/L throughout. The MIC90 in the assay with Candida parapsilosis and in the assay with Pseudomonas aeruginosa [3] was above 128 mg/L each time.
As for `CCOc1ccc(C2NC(c3ccc(OCC)cc3)C3C(=NO)C2C(c2ccc(OCC)cc2)NC3c2ccc(OCC)cc2)cc1` (configuration not stated), the MIC90 is 64 mg/L (≈ 101 µM) against Cryptococcus neoformans; above 128 mg/L against Bacillus subtilis; 16 mg/L (≈ 25.2 µM) in the assay on Aspergillus niger; 32 mg/L (≈ 50.3 µM) in the assay on Klebsiella pneumoniae [1]; above 128 mg/L against Candida albicans; above 128 mg/L in the assay on Staphylococcus aureus. Further, the MIC90 against Candida parapsilosis was above 128 mg/L; against Pseudomonas aeruginosa [3], 32 mg/L (≈ 50.3 µM).
